Rows were chosen to be rich in hits. Some 1.1% of all compounds tested hit in one or more screens of this group.
miR122 inh: miR-122 inhibition in Huh7 cells. activation (reporter increase), % at 12.5 µM. Huh7 miR-122 Renilla luciferase sensor, 48 h; neutral wells = 0, positive control = 100. hit rate 0.3% among 340,000. AID 602342;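 active = mean replicate activation score at least 90 and every replicate individually at or above 90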;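 also: higher luciferase means less miR-122 activity so hits act as miR-122 inhibitors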
Cneo AK release: Cryptococcus neoformans lysis via adenylate kinase release | C. neoformans lysis, adenylate kinase release luminescence, 4 h; normalised: neutral wells 0, clomiphene wells 100 | AID 651654 | hit rate 0.2% among 360,000 | lysis activity, % at 15 µM;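 active = mean lysis activity across replicates of at least 80%, whatever share of replicates individually reach that level; inactive = mean lysis activity below 80%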
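Schedule: static 4 h at 37 °C with compound, 1 h detection; system: C. neoformans cells; benchmarks: Clomiphene as positive control; buffer or medium: fresh YPD medium; measure: luminescence rise reflecting yeast cell lysis; measured by: luminescent adenylate kinase detection reagent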
PglD DTNB: PglD (C. jejuni) enzyme inhibition; purified PglD enzyme, DTNB colorimetric CoA detection; inhibition, % at 12.5 µM; hit rate 0.098% among 360,000; in the data active = inhibition above about 16%, passing the limit was not always enough
CAL PDZ FP-1: CAL PDZ (human) peptide binding inhibition | hit rate 0.92% among 300,000 | AID 602252 | inhibition, % at 24.9 µM | purified CAL PDZ, TMR-peptide fluorescence polarization, 1 h | Q9HD26;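 active = mean inhibition of at least 30% with at least half of replicates also reaching 30%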;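 also: 0% = DMSO neutral control and 100% = excess unlabeled competitor peptide PRC23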
CAL PDZ FP-2: blocks peptide binding to human CAL PDZ domain | inhibition, % at 20 µM | hit rate 0.02% among 330,000 | purified CAL PDZ, TMR-peptide fluorescence polarization, 1 h | Q9HD26;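 active = highest replicate inhibition of at least 40%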;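 also: plate controls were DMSO neutral control wells for no effect and unlabeled competitor peptide control wells for full effect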
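Material – purified CerCALP PDZ construct · Detection – FP readout, S and P plane fluorescence · Measure – percent inhibition from loss of millipolarization · Controls – unlabelled peptide for full inhibition, DMSO wells as neutral · Probe or stimulus – TMR-labelled reporter peptide T*-PRC34 bound in PDZ groove · Times – 1 h at RT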
Active calls of the source: *; ? = inconclusive; / = not tested or not shown; + = active, no number; [ ] = dose if it differs, or a comment.

SMILES	miR122 inh	Cneo AK release	PglD DTNB	CAL PDZ FP-1	CAL PDZ FP-2
O=C(Nc1ccc(S(=O)(=O)NCc2ccccc2)cc1)Nc1ccc2c(c1)OCO2	243*	-5	6	-5	0
C=CCNS(=O)(=O)c1cc2c3c(c1)CCN3C(=O)CC2	-5	-1	-1	-2	-3
CCn1c(SCC(=O)NCc2ccco2)nc2cccnc21	0	0	0	-1	/
Cc1cc2cc(CN(Cc3cccs3)S(=O)(=O)c3ccc4c(c3)OCCO4)c(=O)[nH]c2cc1C	/	/	/	0	-2
O=C(C[C@@H]1C=C[C@@H](NC(=O)Nc2cc(F)ccc2F)[C@@H](CO)O1)NCCCN1CCOCC1	-5[16.7 µM]	27	4	/	/
Cc1cc(C)cc(NC2=NC3(CCCCC3)N=C(N)N2)c1	109*	3	2	-3	/
C[C@@H]1CN([C@@H](C)CO)S(=O)(=O)c2ccc(C#C[C@@H](C)O)cc2O[C@@H]1CN(C)C(=O)C1CCCCC1	4[16.7 µM]	105*	5	/	/
C[C@@H]1CN([C@H](C)CO)C(=O)c2cccc(NS(C)(=O)=O)c2O[C@H]1CN(C)CC1CCCCC1	40[16.7 µM]	5	2	/	/
CCOCCCNC(=O)N[C@@H](C)C(=O)OC	7	-1	-2	62*	/
O=C(NCc1cccc(Cl)c1)C1CCC(=O)N(CCCN2CCCC2=O)C1 (stereo unspecified)	-2	0	3	70*	0
COc1ccc(NC(=O)Nc2ccc3c(c2)CC(=O)N([C@@H](C)CO)C[C@H](C)[C@H](CN(C)C(=O)Nc2ccc(OC)cc2)O3)cc1	10[16.7 µM]	1	0	/	/
COc1cccc(NS(=O)(=O)c2cc(C)sc2C)c1	121*	-2	4	-2	-4
O=C(NNC(=O)c1ccc(NC(=O)c2ccccc2)cc1)c1ccc(F)cc1	-3	0	-3	48*	-1
CCCN(CCC)c1nc(NC2CCN(C(=O)OCC)CC2)nc(OC)n1	2	3	/	/	-1
COCC(=O)N1[C@H](C(=O)Nc2ccccc2)[C@@H](CO)[C@@H]2Cn3c(ccc(-c4ccncc4)c3=O)[C@@H]21	6[16.7 µM]	1	1	/	/
CCCCC(O)(CCCC)C(=O)NN(C(=O)OCC)c1ccccc1	/	/	/	-1	0
COc1ccccc1-c1ccc([C@H]2[C@H](C#N)N(C(=O)C3CC3)[C@H]2CO)cc1	/	81*	4	/	/
CCCC#Cc1cnc2c(c1)C(=O)N([C@@H](C)CO)C[C@H](C)[C@H](CN(C)C(=O)Nc1ccccc1OC)O2	13[16.7 µM]	3	-6	/	/
CCN(C[C@H]1[C@H](c2ccc(C3=CCCC3)cc2)[C@@H](CO)N1C(C)=O)C(C)=O	0[16.7 µM]	1	-2	/	/
COc1ccc(Nc2cc(C)nc3nc(C)nn23)c(OC)c1	-2	1	-2	/	0
CC(C)(C)c1cccc(Cn2nnc3ccccc32)c1O	/	-2	-2	2	-1
O=C(NC1CCCC1)C(c1ccncc1)N(CC1CCCO1)C(=O)Cn1nnc(-c2cccs2)n1 (stereo unspecified)	4	-1	-1	32*	0
CC(=O)N1CCC(=NNC(=O)c2cc3ccccc3cc2O)CC1	-10	-3	-7	55*	-1
CCCCNS(=O)(=O)c1ccc2nc(SCC(=O)c3ccccc3OC)[nH]c2c1	?	0	0	-5	-3
O=C(N[C@@H]1C=C[C@@H](CC(=O)N2CCc3ccccc3C2)O[C@@H]1CO)C1CC1	/	6	15	/	/
SMILES	miR122 inh	Cneo AK release	PglD DTNB	CAL PDZ FP-1	CAL PDZ FP-2
C[C@@H]1CN([C@@H](C)CO)C(=O)c2cccc(NC(=O)c3ccncc3)c2O[C@H]1CN(C)Cc1ccc(C(F)(F)F)cc1	34[16.7 µM]	-3	2	/	/
CCN(C(=O)CN1C(=O)/C(=C/c2ccccc2)SC1=S)C1CCS(=O)(=O)C1 (stereo unspecified)	-4	5	0	72*	0
COCCCn1c(=O)c2sccc2n2c(CCCC(=O)NCc3cccc(OC)c3)nnc12	-5	1	-4	47*	-1
COCC(=O)N[C@@H]1CC[C@@H](CC(=O)N2CCCCC2)O[C@H]1CO	-5[16.7 µM]	8	4	/	/
COc1ccc(-c2csc(N3C(=O)CNC3=S)n2)cc1	/	/	/	67*	-1
COc1ccc(CCNC(=O)CCCn2c(=O)[nH]c3cc(OC)c(OC)cc3c2=O)cc1OC	9	3	-3	-1	-2
CCNC(=O)C[C@@H]1C=C[C@H](NS(=O)(=O)c2ccc(F)cc2)[C@@H](CO)O1	9[16.7 µM]	-1	2	/	/
CCN(CC)S(=O)(=O)c1cc(C(=O)n2cccn2)c(Cl)cc1Cl	-7	-2	3	-2	1
CO[C@@H]1CN(C)C(=O)c2ccc(NC(C)=O)cc2OC[C@@H](C)N(C(=O)c2ccccn2)C[C@H]1C	-3[16.7 µM]	95*	-4	/	/
C[C@@H]1CN([C@@H](C)CO)C(=O)c2cc(NC(=O)Nc3ccc4c(c3)OCO4)ccc2O[C@@H]1CN(C)CC1CCCCC1	22[16.7 µM]	-62	-3	/	/
COCCCNC(=O)Cc1ccc(S(=O)(=O)N2CCOCC2)s1	-2	0	3	43*	-1
CC(C)CC#Cc1cnc2c(c1)C(=O)N([C@@H](C)CO)C[C@@H](C)[C@@H](CN(C)C(=O)c1cccc(F)c1)O2	4[16.7 µM]	101*	2	/	/
COc1ccc(OC)c(N(CC(=O)N2CCC(C)CC2)S(=O)(=O)c2ccccc2)c1	232*	0	-3	-1	-2
CCOC(=O)NC(=O)COC(=O)CCCSc1nc2ccccc2s1	/	/	/	-1	71*
O=C(NC1CCCCCCC1)c1ccc2c(c1)OCO2	2	-11	1	-2	-1
O=C1OC(COc2ccc(Br)cc2)CN1c1ccccc1 (stereo unspecified)	/	/	/	87*	-1
Cc1ccc(/C=C2\SC(=S)N(NS(=O)(=O)c3ccc(C)cc3)C2=O)cc1	-4	121*	-13	-10	-4
CC(=O)Nc1ccc(NC(=O)C(C)N(C)CC(=O)Nc2ccccc2Br)cc1 (stereo unspecified)	5	0	-4	33*	-2
Cc1ccc(O)c(NC(=S)NC(=O)C(C)C)c1	82	17	-1	34*	-1
Cc1cc(=O)n2nc(N3CCCC(C(=O)NCc4ccccc4)C3)sc2n1 (stereo unspecified)	-4	2	-3	/	0
O=C(COc1ccc(Cl)cc1)Nc1nnc(-c2ccco2)o1	/	/	/	46*	-1
COc1ccc(C(=O)NCC(=O)NCc2ccncc2)cc1	-4	-1	-2	124*	-3
Cc1cccc(-c2nc(N)nc(N)n2)c1	/	/	/	34*	0
O=C(NCc1ccc(F)cc1)C(c1ccco1)N(C(=O)c1csnn1)c1ccccc1 (stereo unspecified)	8	5	-3	7	-2
CC1=NC(C)(C)Cc2c(C)cccc21	0	6	-2	-4	0
CCN(CC)c1ccc(NS(=O)(=O)c2ccc(OC)cc2)cc1	/	/	/	66*	-1
